Source: publication PMC7983888 (Clinical Pharmacology in Drug Development, 2020)
“And” between values parts separate entries of the source, which are not always exact repeats. Equal entries are not always repeated. “Also recorded” adds a separate entry of the source.

Tests used:
[1] = Plasma glasdegib pharmacokinetics after single oral doses; format: in vivo, human; conditions: for AUCextrap / CL/F: fasted, n=35, arithmetic mean ± SD; for Cmax / half-life: human, plasma, po
Outline: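 Healthy volunteers in a randomized, double-blind, 4-period crossover received single oral doses after an overnight fast (≥10 hours), with washout ≥6 days. Plasma was assayed by validated HPLC-MS/MS: calibration 3–3000 ng/mL with 1/concentration² weighting, LLOQ 3 ng/mL, samples stored at −70°C. Cmax, Tmax, AUClast, AUCinf, CL/F, apparent volume and terminal half-life were derived by noncompartmental analysis.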

[2] = tested on: cardiac repolarization (QTc interval) in healthy volunteers; assay: Thorough QT study: ANCOVA of QTcF versus time-matched placebo; format: in vivo, human; conditions: for QTcF Difference (Glasdegib‐Placebo) (90%CI) / QTcF LS Mean: N = 35
[3] = tested on: cardiac repolarization (QTc interval) in healthy volunteers; assay: Exposure-response; format: in vivo, human
healthy volunteers = assay: Safety and tolerability; format: in vivo, human
[4] = tested on: human ether‐à‐go‐go‐related gene (hERG) potassium channels; conditions: human embryonic kidney 293 cells; cited from earlier work
[5] = tested on: patients with advanced hematologic malignancies; conditions: cited from earlier work
[6] = patient population, cited from earlier work
[7] = glasdegib 150 mg single oral dose
[8] = glasdegib 300 mg single oral dose
[9] = glasdegib 150 mg single dose, 0.5 h postdose
[10] = glasdegib 150 mg single dose, 1 h postdose
[11] = glasdegib 150 mg single dose, 1.5 h postdose
[12] = glasdegib 150 mg single dose, 2 h postdose
[13] = glasdegib 150 mg single dose, 3 h postdose
[14] = glasdegib 150 mg single dose, 4 h postdose
[15] = glasdegib 150 mg single dose, 6 h postdose
[16] = glasdegib 150 mg single dose, 24 h postdose
[17] = glasdegib 300 mg single dose, 0.5 h postdose
[18] = glasdegib 300 mg single dose, 1 h postdose
[19] = glasdegib 300 mg single dose, 1.5 h postdose
[20] = glasdegib 300 mg single dose, 2 h postdose
[21] = glasdegib 300 mg single dose, 3 h postdose
[22] = glasdegib 300 mg single dose, 4 h postdose
[23] = glasdegib 300 mg single dose, 6 h postdose
[24] = glasdegib 300 mg single dose, 24 h postdose
[25] = moxifloxacin 400 mg single dose

## CN1CC[C@@H](NC(=O)Nc2ccc(C#N)cc2)C[C@@H]1c1nc2ccccc2[nH]1 [Glasdegib]
[1]; [7]
  AUCextrap: 0.6660 ± 0.30%
  CL/F: 10.37 ± 3.58 L/h
[1]; [8]
  AUCextrap: 0.4113 ± 0.19%
  CL/F: 10.09 ± 3.05 L/h
[1]; 150 mg
  Cmax: 1120 ± 388 ng/mL
  half-life: 15.8 ± 2.06 h
[1]; 300 mg
  Cmax: 2300 ± 651 ng/mL
  half-life: 15.5 ± 1.77 h
[1]; single oral doses of 150 and 300 mg
  dose proportionality of geometric mean AUCinf and Cmax: increased proportionally with dose
[2]; glasdegib 150 mg (therapeutic plasma exposure), 4 hours postdose
  highest 90%CI upper bound for the largest and placebo‐ and baseline‐adjusted QTcF change: 10.22 milliseconds
[2]; glasdegib 150 mg and 300 mg single doses
  upper bound of the 2‐sided 90%CIs for all time‐matched least‐squares mean differences in QTcF between glasdegib and placebo: < 20 milliseconds
[2]; [9]
  QTcF Difference (Glasdegib‐Placebo) (90%CI): −0.09 (−2.28 to 2.09) Milliseconds
  QTcF LS Mean: 406.43 Milliseconds
[2]; [10]
  QTcF Difference (Glasdegib‐Placebo) (90%CI): 2.07 (−0.11 to 4.25) Milliseconds
  QTcF LS Mean: 407.86 Milliseconds
[2]; [11]
  QTcF Difference (Glasdegib‐Placebo) (90%CI): 5.17 (2.99‐7.35) Milliseconds
  QTcF LS Mean: 410.08 Milliseconds
[2]; [12]
  QTcF Difference (Glasdegib‐Placebo) (90%CI): 5.98 (3.80‐8.16) Milliseconds
  QTcF LS Mean: 410.58 Milliseconds
[2]; [13]
  QTcF Difference (Glasdegib‐Placebo) (90%CI): 7.76 (5.58‐9.95) Milliseconds
  QTcF LS Mean: 412.06 Milliseconds
[2]; [14]
  QTcF Difference (Glasdegib‐Placebo) (90%CI): 8.03 (5.85‐10.22) Milliseconds
  QTcF LS Mean: 413.23 Milliseconds
[2]; [15]
  QTcF Difference (Glasdegib‐Placebo) (90%CI): 5.11 (2.93‐7.29) Milliseconds
  QTcF LS Mean: 407.38 Milliseconds
[2]; [16]
  QTcF Difference (Glasdegib‐Placebo) (90%CI): 5.92 (3.74‐8.10) Milliseconds
  QTcF LS Mean: 410.98 Milliseconds
[2]; glasdegib 300 mg (supratherapeutic plasma exposure), 3 hours postdose
  highest 90%CI upper bound for the largest, placebo‐ and baseline‐adjusted QTcF change: 15.61 milliseconds
[2]; [17]
  QTcF Difference (Glasdegib‐Placebo) (90%CI): 0.65 (−1.53 to 2.83) Milliseconds
  QTcF LS Mean: 407.18 Milliseconds
[2]; [18]
  QTcF Difference (Glasdegib‐Placebo) (90%CI): 5.14 (2.96‐7.32) Milliseconds
  QTcF LS Mean: 410.92 Milliseconds
[2]; [19]
  QTcF Difference (Glasdegib‐Placebo) (90%CI): 9.84 (7.66‐12.02) Milliseconds
  QTcF LS Mean: 414.75 Milliseconds
[2]; [20]
  QTcF Difference (Glasdegib‐Placebo) (90%CI): 11.06 (8.88‐13.24) Milliseconds
  QTcF LS Mean: 415.66 Milliseconds
[2]; [21]
  QTcF Difference (Glasdegib‐Placebo) (90%CI): 13.43 (11.25‐15.61) Milliseconds
  QTcF LS Mean: 417.72 Milliseconds
[2]; [22]
  QTcF Difference (Glasdegib‐Placebo) (90%CI): 13.41 (11.23‐15.59) Milliseconds
  QTcF LS Mean: 418.60 Milliseconds
[2]; [23]
  QTcF Difference (Glasdegib‐Placebo) (90%CI): 10.82 (8.64‐13.00) Milliseconds
  QTcF LS Mean: 413.08 Milliseconds
[2]; [24]
  QTcF Difference (Glasdegib‐Placebo) (90%CI): 8.91 (6.73‐11.09) Milliseconds
  QTcF LS Mean: 413.96 Milliseconds
[3]; 150 and 300 mg single doses
  PK/PD hysteresis (lag between plasma concentration and effect on QTc): No PK/PD hysteresis
[3]; LME model
  mean slope estimate describing the ∆QTcF‐concentration relationship: 0.005 ms/ng/mL
[3]; LME model of ∆RR versus glasdegib concentration
  effect on heart rate (change in RR interval, ∆RR versus concentration): not to have a meaningful effect on heart rate; also recorded: relationship of negligible magnitude
[3]; QTcF, LME model
  Slope Estimate From Final Model, ∆QTcF per ng/mL (95%CI): 0.005 (0.004‐0.006) Milliseconds per ng/mL
[3]; QTcS (study population-specific correction), LME model
  Slope Estimate From Final Model, ∆QTcS per ng/mL (95%CI): 0.004 (0.003‐0.005) Milliseconds per ng/mL
[3]; Supratherapeutic Steady‐State Cmax (2445 ng/mL)
  Model‐Derived ∆∆QTcS (90%CI): 11.89 (10.14‐13.64) Milliseconds
[3]; Supratherapeutic Steady‐State Cmax (2445 ng/mL), 200 mg once daily
  Model‐Derived ∆∆QTcF (90%CI): 13.72 (11.95‐15.49) Milliseconds
[3]; Therapeutic Steady‐State Cmax (1137 ng/mL)
  Model‐Derived ∆∆QTcS (90%CI): 6.55 (5.68‐7.43) Milliseconds
[3]; Therapeutic Steady‐State Cmax (1137 ng/mL), 100 mg once daily
  Model‐Derived ∆∆QTcF (90%CI): 7.34 (6.46‐8.22) Milliseconds
[3]; Therapeutic Steady‐State Cmax (1137 ng/mL), 100 mg once daily, listed as glasdegib
  Model‐Derived ∆∆QTcF (90%CI): 7.3 Milliseconds and 7.34 Milliseconds
[3]; mean therapeutic glasdegib Cmax
  upper bound of the 90%CI of mean predicted ΔΔQTcF: < 10 milliseconds
[3]; supratherapeutic glasdegib Cmax (twice the therapeutic dose)
  upper bound of the 90%CI of mean predicted ΔΔQTcF: < 20 milliseconds
Healthy volunteers; glasdegib 150 mg single dose
  treatment‐emergent AEs (TEAEs), number: 25
  treatment‐related AEs (TRAEs), number: 20
Healthy volunteers; glasdegib 300 mg single dose
  treatment‐emergent AEs (TEAEs), number: 26
  treatment‐related AEs (TRAEs), number: 20
Healthy volunteers; single oral doses of 150 and 300 mg, healthy adult subjects
  tolerability (in words): well tolerated
[4]
  hERG potassium channel inhibition (in words): inhibit the human ether‐à‐go‐go‐related gene (hERG) potassium channels in a concentration‐dependent manner
[5]; multiple dosing at 400 mg and 600 mg once daily
  QTc experienced by some patients: > 500 milliseconds
[5]; single-agent, patients with advanced hematologic malignancies
  maximum tolerated dose: 400 mg once daily
[6]; 100 mg once daily
  Therapeutic Steady‐State Cmax: Therapeutic Steady‐State Cmax (1137 ng/mL)
[6]; 200 mg once daily
  Supratherapeutic Steady‐State Cmax: Supratherapeutic Steady‐State Cmax (2445 ng/mL)

## COc1c(N2C[C@@H]3CCCN[C@@H]3C2)c(F)cc2c(=O)c(C(=O)O)cn(C3CC3)c12 [Moxifloxacin]
Healthy volunteers; [25]
  treatment‐emergent AEs (TEAEs), number: 27
  treatment‐related AEs (TRAEs), number: 23
